ChEMBL document CHEMBL4028902, “Azetidine and Piperidine Carbamates as Efficient, Covalent Inhibitors of Monoacylglycerol Lipase” (J Med Chem, 2017)
Activity calls are given as the source filed them. No cut-off for these calls is given here.

Tests used:
[1] = tested on: Mus musculus; test: In vivo inhibition of MAGL in C57Bl6 mouse assessed as increase in 2-AG levels in brain at 10 mg/kg, sc after 8 hrs by LC-MS/MS method relative to control; format: functional
How it was run: (§1)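 C57Bl6 mice, 7 weeks old, 4 per cage, food and water ad libitum, dosed subcutaneously in DMSO/Cremophor/saline (5:5:90, v/v/v). Brains taken after isoflurane, cardiac puncture and cervical dislocation at 0.5, 1, 2, 4, 8, 12 and 24 h (3 mice per time point); vehicle group at 1 h. Frozen in liquid nitrogen, homogenized in 3 volumes PMSF/NH4OAc buffer pH 2.0, d5-2-AG internal standard, ACN extraction, LC-MS/MS (positive ESI, SRM).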

[2] = tested on: Mus musculus; test: In vivo inhibition of MAGL in C57Bl6 mouse assessed as increase in 2-AG levels in brain at 1 mg/kg, sc measured after 1 to 24 hrs by LC-MS/MS method; format: functional, organism-based; how it was run: as §1
[3] = Ratio of unbound drug level in C57Bl6 mouse brain to plasma at 10 mg/kg, sc; format: ADME, organism-based
How it was run: (§2)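 Subcutaneous dosing of C57Bl6 mice in DMSO/Cremophor/saline (5:5:90). Plasma (NaF/K2EDTA tubes) and cerebellum collected at 0.5–24 h, 3 mice per time point. Cerebellum diluted 1:4 (w/v) with water and homogenized; samples deproteinated with methanol/acetonitrile plus internal standard, then HPLC-MS/MS. LLOQ 1.0 ng/mL plasma, 0.5 ng/mL brain homogenate. PK parameters by noncompartmental analysis.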

[4] = target: T1, Liver carboxylesterase 1 (Homo sapiens, UniProt P23141); test: Inhibition of human CES1 at 1 to 10 uM relative to control
T1 sequence (P23141 whole entry): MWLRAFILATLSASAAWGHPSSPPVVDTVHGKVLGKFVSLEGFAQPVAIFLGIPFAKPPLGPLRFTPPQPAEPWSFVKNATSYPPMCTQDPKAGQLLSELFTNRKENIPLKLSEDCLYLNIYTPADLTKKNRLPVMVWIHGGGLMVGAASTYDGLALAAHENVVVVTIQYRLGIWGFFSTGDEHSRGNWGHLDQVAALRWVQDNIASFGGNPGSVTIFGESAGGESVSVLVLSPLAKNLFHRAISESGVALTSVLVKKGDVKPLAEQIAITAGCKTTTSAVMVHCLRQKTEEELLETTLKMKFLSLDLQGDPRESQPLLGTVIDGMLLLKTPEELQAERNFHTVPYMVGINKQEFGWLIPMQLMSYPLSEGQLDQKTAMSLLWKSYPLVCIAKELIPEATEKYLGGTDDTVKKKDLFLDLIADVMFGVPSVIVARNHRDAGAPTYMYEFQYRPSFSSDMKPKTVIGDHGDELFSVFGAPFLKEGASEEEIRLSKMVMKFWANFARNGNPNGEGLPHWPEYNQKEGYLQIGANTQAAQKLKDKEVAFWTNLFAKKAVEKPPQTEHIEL

[5] = tested on: Mus musculus; test: Time required for unbound brain concentration to reach above in vitro IC50 for recombinant human MAGL in C57Bl6 mouse at 10 mg/kg, sc; how it was run: as §2
[6] = target: T2, Fatty-acid amide hydrolase 1 (Homo sapiens, UniProt O00519); test: Inhibition of human recombinant FAAH using arachidonoyl-AMC as substrate preincubated for 30 mins followed by substrate addition measured after 60 mins by fluorescence assay
T2 sequence (O00519 whole entry): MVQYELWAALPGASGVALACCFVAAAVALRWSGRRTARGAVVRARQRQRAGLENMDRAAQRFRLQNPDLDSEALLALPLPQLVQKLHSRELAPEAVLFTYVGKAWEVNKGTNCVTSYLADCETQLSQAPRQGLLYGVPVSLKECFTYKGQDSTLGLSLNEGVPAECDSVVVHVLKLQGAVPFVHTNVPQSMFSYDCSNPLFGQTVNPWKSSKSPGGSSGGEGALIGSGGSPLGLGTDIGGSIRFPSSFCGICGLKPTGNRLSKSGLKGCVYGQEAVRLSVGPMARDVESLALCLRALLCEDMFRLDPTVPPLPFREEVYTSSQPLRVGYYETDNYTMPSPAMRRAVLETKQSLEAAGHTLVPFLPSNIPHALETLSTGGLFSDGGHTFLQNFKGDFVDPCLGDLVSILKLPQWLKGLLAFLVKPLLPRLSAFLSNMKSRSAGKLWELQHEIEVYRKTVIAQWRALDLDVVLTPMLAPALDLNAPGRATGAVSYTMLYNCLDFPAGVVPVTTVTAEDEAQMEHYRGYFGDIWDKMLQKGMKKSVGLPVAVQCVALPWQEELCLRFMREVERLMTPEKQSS
How it was run: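 Human recombinant FAAH (0.0125 unit final) in 50 mM Tris pH 9.0, 1 mM EDTA, preincubated 30 min at room temperature with compound (final 30 μM–0.3 nM). Arachidonoyl-AMC added (5 μM final), reaction run 60 min, fluorescence Ex/Em 355/460. Percent inhibition versus no-compound and full-inhibition controls.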

[7] = tested on: Mus musculus; test: In vivo inhibition of MAGL in C57Bl6 mouse assessed as increase in 2-AG levels in brain at 1 mg/kg, sc measured at 0.5 hrs by LC-MS/MS method relative to control; format: functional; how it was run: as §1
[8] = tested on: Brain; test: Unbound drug level in C57Bl6 mouse brain at 1 mg/kg, sc at 0.5 hrs; format: ADME, organism-based; details: in vivo; how it was run: as §2
[9] = tested on: Brain; test: Unbound drug level in C57Bl6 mouse brain at 10 mg/kg, sc at 0.5 hrs; format: ADME, organism-based; details: in vivo; how it was run: as §2
[10] = tested on: Mus musculus; test: In vivo inhibition of MAGL in C57Bl6 mouse assessed as increase in 2-AG levels in brain at 10 mg/kg, sc measured after 24 hrs by LC-MS/MS method; format: functional, organism-based; how it was run: as §1
[11] = tested on: Mus musculus; test: In vivo inhibition of MAGL in C57Bl6 mouse assessed as increase in 2-AG levels in brain at 1 mg/kg, sc measured at 2 hrs by LC-MS/MS method; format: functional, organism-based; how it was run: as §1
[12] = target: T3, CES1 (liver carboxylesterase 1) (Homo sapiens, UniProt P23141); test: Inhibition of human CES1 at 10 uM relative to control
T3 sequence (P23141 whole entry): T1 sequence (P23141 whole entry)

[13] = Ratio of unbound drug level in C57Bl6 mouse brain to plasma at 1 to 10 mg/kg, sc; format: ADME, organism-based
[14] = target: T4, Platelet-activating factor acetylhydrolase (Homo sapiens) (UniProt Q13093); details: 10 uM
T4 sequence (whole entry): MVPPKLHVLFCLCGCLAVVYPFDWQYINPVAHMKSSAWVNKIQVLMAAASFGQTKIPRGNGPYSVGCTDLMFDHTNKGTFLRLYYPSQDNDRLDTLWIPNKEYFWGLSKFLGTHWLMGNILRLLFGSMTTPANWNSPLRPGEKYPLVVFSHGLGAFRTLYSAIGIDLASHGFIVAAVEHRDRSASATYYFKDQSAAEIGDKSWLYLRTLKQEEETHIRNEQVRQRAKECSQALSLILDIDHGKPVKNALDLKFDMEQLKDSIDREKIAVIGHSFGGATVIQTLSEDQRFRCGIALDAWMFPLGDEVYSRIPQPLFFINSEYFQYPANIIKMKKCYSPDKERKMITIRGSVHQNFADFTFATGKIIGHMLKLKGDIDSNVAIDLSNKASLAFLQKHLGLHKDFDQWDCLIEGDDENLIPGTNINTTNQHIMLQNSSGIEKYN

Kp uu [3]	inhibition (INH) [4] [%]	IC50 [6] [nM]	Drug uptake(free) [8] [nM]	Drug uptake(free) [9] [nM]	inhibition at 10 µM [12] [%]	Kp uu [13]	inhibition [14] [%]	SMILES	fold change (FC) [1]	inhibition [2]	Time [5] [h]	fold change (FC) [7]	inhibition [10]	inhibition [11]
0.6	> 70	260	0.02	2	–	–	–	O=C(OC(C(F)(F)F)C(F)(F)F)N1CC(c2ccn(-c3ccccc3)n2)C1	5	inactive	8	3	–	–
–	–	–	–	–	> 70	0.5	> 70	O=C(OC(C(F)(F)F)C(F)(F)F)N1CCC(c2ccn(-c3ccccc3)n2)CC1	–	–	–	–	Active	Active
